Source: ChEMBL document CHEMBL1250434, “A novel achiral seco-cyclopropylpyrido[e]indolone (CPyI) analog of CC-1065 and the duocarmycins: synthesis, DNA interactions, in vivo anticancer and anti-parasitic evaluation” (Bioorg Med Chem, 2010)

What was measured:
A549 = assay: Cytotoxicity against human A549 cells after 48 hrs by sulforhodamine B assay; assay type: functional; settings: A549, 48 h, read-out: pLC50 (the source's name) (converted)
Outline: (§1)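 NCI human cancer cell line panel. Continuous 48 h drug exposure, viability by sulforhodamine B. GI50, TGI and LC50 derived from dose–response curves.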

CCRF-CEM = assay: Cytotoxicity against human CCRF-CEM cells after 48 hrs by sulforhodamine B assay; assay type: functional; settings: read-out: pLC50 (the source's name) (converted); outline: as §1
Nucleic Acid = assay: Binding affinity to pUC18 DNA assessed as DNA alkylating activity after 5 hrs by thermal cleavage assay; assay type: nucleic-acid assay; settings: Escherichia coli
Outline: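 PCR probe from the 749–956 region of pUC18. DNA precipitated and lyophilised, then heated at 90 °C for 30 min in sodium citrate buffer (pH 7.2) to cleave at alkylated adenines. Fragments resolved by electrophoresis.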

L1210 [1] = assay: Cytotoxicity against mouse L1210 cells after 3 days by MTT assay; assay type: functional, cell-based; settings: L1210, 72 h
Outline: (§2)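 Murine tumour cells under continuous drug exposure for 3 days. Growth inhibition measured by MTT assay. IC50 is the concentration inhibiting growth by 50%.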

[2] = Cytotoxicity against mouse B16F0 cells after 3 days by MTT assay; assay type: functional, cell-based; settings: B16F0, 72 h; outline: as §2
L1210 [3] = assay: Selectivity ratio of IC50 for mouse L1210 cells to IC50 for mouse B16F0 cells; assay type: functional
EKVX = assay: Cytotoxicity against human EKVX cells after 48 hrs by sulforhodamine B assay; assay type: functional; settings: read-out: pLC50 (the source's name) (converted); outline: as §1
HOP-62 = assay: Cytotoxicity against human HOP62 cells after 48 hrs by sulforhodamine B assay; assay type: functional; settings: HOP-62, 48 h, read-out: pLC50 (the source's name) (converted); outline: as §1
HOP-92 = assay: Cytotoxicity against human HOP92 cells after 48 hrs by sulforhodamine B assay; assay type: functional; settings: HOP-92, 48 h, read-out: pLC50 (the source's name) (converted); outline: as §1
NCI-H23 = assay: Cytotoxicity against human NCI-H23 cells after 48 hrs by sulforhodamine B assay; assay type: functional; settings: NCI-H23, 48 h, read-out: pLC50 (the source's name) (converted); outline: as §1
NCI-H322M = assay: Cytotoxicity against human NCI-H322M cells after 48 hrs by sulforhodamine B assay; assay type: functional; settings: read-out: pLC50 (the source's name) (converted); outline: as §1
NCI-H460 = assay: Cytotoxicity against human NCI-H460 cells after 48 hrs by sulforhodamine B assay; assay type: functional; settings: NCI-H460, 48 h, read-out: pLC50 (the source's name) (converted); outline: as §1
NCI-H522 = assay: Cytotoxicity against human NCI-H522 cells after 48 hrs by sulforhodamine B assay; assay type: functional; settings: NCI-H522, 48 h, read-out: pLC50 (the source's name) (converted); outline: as §1
COLO 205 = assay: Cytotoxicity against human COLO205 cells after 48 hrs by sulforhodamine B assay; assay type: functional; settings: COLO 205, 48 h, read-out: pLC50 (the source's name) (converted); outline: as §1
HCT-15 = assay: Cytotoxicity against human HCT15 cells after 48 hrs by sulforhodamine B assay; assay type: functional; settings: HCT-15, 48 h, read-out: pLC50 (the source's name) (converted); outline: as §1
HT-29 = assay: Cytotoxicity against human HT-29 cells after 48 hrs by sulforhodamine B assay; assay type: functional; settings: HT-29, 48 h, read-out: pLC50 (the source's name) (converted); outline: as §1
KM12 = assay: Cytotoxicity against human KM12 cells after 48 hrs by sulforhodamine B assay; assay type: functional; settings: KM12, 48 h, read-out: pLC50 (the source's name) (converted); outline: as §1
SW-620 = assay: Cytotoxicity against human SW620 cells after 48 hrs by sulforhodamine B assay; assay type: functional; settings: SW-620, 48 h, read-out: pLC50 (the source's name) (converted); outline: as §1
SF-268 = assay: Cytotoxicity against human SF268 cells after 48 hrs by sulforhodamine B assay; assay type: functional; settings: SF-268, 48 h, read-out: pLC50 (the source's name) (converted); outline: as §1
SF-295 = assay: Cytotoxicity against human SF295 cells after 48 hrs by sulforhodamine B assay; assay type: functional; settings: SF-295, 48 h, read-out: pLC50 (the source's name) (converted); outline: as §1
SF-539 = assay: Cytotoxicity against human SF539 cells after 48 hrs by sulforhodamine B assay; assay type: functional; settings: SF-539, 48 h, read-out: pLC50 (the source's name) (converted); outline: as §1
SNB-19 = assay: Cytotoxicity against human SNB19 cells after 48 hrs by sulforhodamine B assay; assay type: functional; settings: SNB-19, 48 h, read-out: pLC50 (the source's name) (converted); outline: as §1
SNB-75 = assay: Cytotoxicity against human SNB75 cells after 48 hrs by sulforhodamine B assay; assay type: functional; settings: SNB-75, 48 h, read-out: pLC50 (the source's name) (converted); outline: as §1
M14 = assay: Cytotoxicity against human M14 cells after 48 hrs by sulforhodamine B assay; assay type: functional; settings: M14, 48 h, read-out: pLC50 (the source's name) (converted); outline: as §1
SK-MEL-2 = assay: Cytotoxicity against human SK-MEL-2 cells after 48 hrs by sulforhodamine B assay; assay type: functional; settings: SK-MEL-2, 48 h, read-out: pLC50 (the source's name) (converted); outline: as §1
SK-MEL-28 = assay: Cytotoxicity against human SK-MEL-28 cells after 48 hrs by sulforhodamine B assay; assay type: functional; settings: SK-MEL-28, 48 h, read-out: pLC50 (the source's name) (converted); outline: as §1
UACC-62 = assay: Cytotoxicity against human UACC62 cells after 48 hrs by sulforhodamine B assay; assay type: functional; settings: UACC-62, 48 h, read-out: pLC50 (the source's name) (converted); outline: as §1
IGROV-1 = assay: Cytotoxicity against human IGROV1 cells after 48 hrs by sulforhodamine B assay; assay type: functional; settings: IGROV-1, 48 h, read-out: pLC50 (the source's name) (converted); outline: as §1
OVCAR-3 = assay: Cytotoxicity against human OVCAR-3 cells after 48 hrs by sulforhodamine B assay; assay type: functional; settings: OVCAR-3, 48 h, read-out: pLC50 (the source's name) (converted); outline: as §1
OVCAR-4 = assay: Cytotoxicity against human OVCAR4 cells after 48 hrs by sulforhodamine B assay; assay type: functional; settings: OVCAR-4, 48 h, read-out: pLC50 (the source's name) (converted); outline: as §1
OVCAR-8 = assay: Cytotoxicity against human OVCAR8 cells after 48 hrs by sulforhodamine B assay; assay type: functional; settings: OVCAR-8, 48 h, read-out: pLC50 (the source's name) (converted); outline: as §1
SK-OV-3 = assay: Cytotoxicity against human SKOV3 cells after 48 hrs by sulforhodamine B assay; assay type: functional; settings: SK-OV-3, 48 h, read-out: pLC50 (the source's name) (converted); outline: as §1
786-0 = assay: Cytotoxicity against human 786-0 cells after 48 hrs by sulforhodamine B assay; assay type: functional; settings: 786-0, 48 h, read-out: pLC50 (the source's name) (converted); outline: as §1
CAKI-1 = assay: Cytotoxicity against human Caki1 cells after 48 hrs by sulforhodamine B assay; assay type: functional; settings: CAKI-1, 48 h, read-out: pLC50 (the source's name) (converted); outline: as §1
UO-31 = assay: Cytotoxicity against human UO31 cells after 48 hrs by sulforhodamine B assay; assay type: functional; settings: UO-31, 48 h, read-out: pLC50 (the source's name) (converted); outline: as §1
PC-3 = assay: Cytotoxicity against human PC3 cells after 48 hrs by sulforhodamine B assay; assay type: functional; settings: PC-3, 48 h, read-out: pLC50 (the source's name) (converted); outline: as §1
DU-145 = assay: Cytotoxicity against human DU145 cells after 48 hrs by sulforhodamine B assay; assay type: functional; settings: DU-145, 48 h, read-out: pLC50 (the source's name) (converted); outline: as §1
[4] = Cytotoxicity against human Hs 578T cells after 48 hrs by sulforhodamine B assay; assay type: functional; settings: read-out: pLC50 (the source's name) (converted); outline: as §1
BT-549 = assay: Cytotoxicity against human BT549 cells after 48 hrs by sulforhodamine B assay; assay type: functional; settings: BT-549, 48 h, read-out: pLC50 (the source's name) (converted); outline: as §1
T47D = assay: Cytotoxicity against human T47D cells after 48 hrs by sulforhodamine B assay; assay type: functional; settings: read-out: pLC50 (the source's name) (converted); outline: as §1
[5] = Antitumor activity against mouse B16F0 cells xenografted in C57/BL/6J mouse assessed as […] at 10 mg/kg, ip administered on day 1, 5, and 9 measured after 16 days; assay type: functional; settings: route intraperitoneal
Outline: (§3)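 Female C57/BL/6J mice, 5–7 weeks old, 8 per group. Given 200,000 cultured B16-F0 cells (PBS-washed, not mouse-passaged) sc in the left flank on day 0. Dosed 10 mg/kg ip in 1:2 PET/5% glucose on days 1, 5 and 9; controls received vehicle. Tumours measured by caliper about every other day. Volume = length × width². Measurements stopped when 50% of the group had died.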

[6] = Antitumor activity against mouse B16F0 cells xenografted in C57/BL/6J mouse assessed as […] at 10 mg/kg, ip administered on day 1, 5, and 9 measured after 21 days; assay type: functional; settings: route intraperitoneal; outline: as §3
Mus musculus [7] = assay: Toxicity in mouse B16F0 cells xenografted C57/BL/6J mouse assessed as reduction of body weight at 10 mg/kg, ip administered on day 1, 5, and 9 measured after 21 days; assay type: organism-based; design: dose 10 mg/kg, route intraperitoneal; settings: in vivo, 504 h
Outline: (§4)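 Female C57/BL/6J mice, 5–7 weeks old, 8 per group, carrying sc B16-F0 flank tumours implanted day 0. Dosed 10 mg/kg ip in 1:2 PET/5% glucose on days 1, 5 and 9; vehicle-treated controls on the same schedule. Body weights recorded every other day.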

Mus musculus [8] = assay: Systemic toxicity in mouse B16F0 cells xenografted C57/BL/6J mouse assessed as reduction of body weight at 10 mg/kg, ip administered on day 1, 5, and 9 measured after 21 days; assay type: organism-based; design: dose 10 mg/kg, route intraperitoneal; settings: in vivo, 504 h; outline: as §4
Leishmania donovani = assay: Antimicrobial activity against promastigotes of Leishmania donovani assessed as inhibition of cell proliferation after 72 hrs by alamar blue assay; assay type: functional, organism-based
Outline: (§5)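 Promastigotes at 5 × 10^4 cells/well in DME-L medium with 10% heat-inactivated FBS, hemin, xanthine and penicillin-streptomycin. Exposed to 0.03 nM to 64 µM compound for 72 h at 26 °C. Alamar blue added, incubated 15 h, dye reduction read by fluorescence ex 530/em 590 nm.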

Trypanosoma brucei = assay: Antimicrobial activity against procyclic form of Trypanosoma brucei 427 assessed as inhibition of cell proliferation after 72 hrs by alamar blue assay; assay type: functional, organism-based; settings: Trypanosoma brucei, 427, 72 h
Outline: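 T. brucei 427 procyclic forms grown in SDM 79 medium with 0.03 nM to 64 µM compound for 72 h at 26 °C. Proliferation read by Alamar blue reduction after a further 15 h, fluorescence ex 530/em 590 nm.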

Plasmodium falciparum = assay: Antimicrobial activity against Plasmodium falciparum infected in human erythrocytes assessed as growth inhibition; assay type: functional, organism-based
Outline: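 P. falciparum grown in human erythrocytes at 3–5% hematocrit in complete medium. In vitro growth assay at six concentrations, in triplicate, in three independent experiments.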

Leishmania mexicana = assay: Antimicrobial activity against promastigotes of Leishmania mexicana assessed as inhibition of cell proliferation after 72 hrs by alamar blue assay; assay type: functional, organism-based; outline: as §5

SMILES: COc1cc2cc(C(=O)Nc3cc(O)c4ncc(C)cc4c3CCCl)[nH]c2c(OC)c1OC
- CC50 (A549): > 100000 nM
- CC50 (CCRF-CEM): > 100000 nM
- Activity (Nucleic Acid): Dose-dependent effect
- IC50 (L1210 [1]): 0.72 nM
- IC50 [2]: 2.3 nM
- Ratio (L1210 [3]): 10
- CC50 (EKVX): 3020 nM
- CC50 (HOP-62): < 10 nM
- CC50 (HOP-92): 28200 nM
- CC50 (NCI-H23): < 10 nM
- CC50 (NCI-H322M): 123 nM
- CC50 (NCI-H460): 81300 nM
- CC50 (NCI-H522): > 100000 nM
- CC50 (COLO 205): > 100000 nM
- CC50 (HCT-15): > 100000 nM
- CC50 (HT-29): > 100000 nM
- CC50 (KM12): 191 nM
- CC50 (SW-620): > 100000 nM
- CC50 (SF-268): > 100000 nM
- CC50 (SF-295): 20900 nM
- CC50 (SF-539): 151 nM
- CC50 (SNB-19): 100000 nM
- CC50 (SNB-75): 11.5 nM
- CC50 (M14): < 10 nM
- CC50 (SK-MEL-2): > 100000 nM
- CC50 (SK-MEL-28): > 100000 nM
- CC50 (UACC-62): < 10 nM
- CC50 (IGROV-1): > 100000 nM
- CC50 (OVCAR-3): 2630 nM
- CC50 (OVCAR-4): 6030 nM
- CC50 (OVCAR-8): 275 nM
- CC50 (SK-OV-3): > 100000 nM
- CC50 (786-0): 135 nM
- CC50 (CAKI-1): 1550 nM
- CC50 (UO-31): > 100000 nM
- CC50 (PC-3): 11500 nM
- CC50 (DU-145): 2190 nM
- CC50 [4]: > 100000 nM
- CC50 (BT-549): > 100000 nM
- CC50 (T47D): > 100000 nM
- Activity [5]: 1700 mm3
- Activity [6]: 2000 mm3
- Activity (Mus musculus [7]): Non-toxic
- Activity (Mus musculus [8]): Toxic
- IC50 (Leishmania donovani): 340 nM
- IC50 (Trypanosoma brucei): 56 nM
- IC50 (Plasmodium falciparum): 1.8 nM
- IC50 (Leishmania mexicana): 119 nM
